Series [1] can be described thus: Inhibition of HCV NS4A-tethered single chain NS3 serine protease by spectrophotometric assay. On the set-up: species or system Hepacivirus hominis. In outline: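 Continuous assay with NS4A-tethered single-chain NS3 serine protease; potency given as Ki*.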
The subject of a further series is Hepatitis C virus. Put plainly: Antiviral activity against Hepatitis C virus genotype 1 infected in human hepatocytes by replicon assay. As to conditions: genotype 1, Hepatocyte. The format is functional, Hepacivirus hominis. In outline:
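HCV genotype 1 replicon cell assay; EC90 reported, within 3-fold at 95% confidence for a single assay and within 2-fold for multiple assays.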
(In general: Replicon systems follow genome replication, usually without infectious particles.)

The nature of series [2]: Cytotoxicity against human hepatocytes assessed as effect on GAPDH RNA level […]. The series is classed as cell-based, Hepatocyte. In outline: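 Counter-screen for cellular toxicity measuring GAPDH; CC50 reported.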
In general terms: Formazan colour is commonly taken as a measure of viable cells.

The values below come from ChEMBL document CHEMBL1136954, “Toward the back-up of boceprevir (SCH 503034): discovery of new extended P4-capped ketoamide inhibitors of hepatitis C virus NS3 serine protease with improved potency and pharmacokinetic profiles” (J Med Chem, 2009).

Molecules are shown by their SMILES.

With `CC(C)(NC(=O)N[C@H](C(=O)N1C[C@H]2[C@@H]([C@H]1C(=O)NC(CC1CC1)C(=O)C(N)=O)C2(C)C)C(C)(C)C)C(=O)OCc1ccccc1` (mixture of isomers), the affinity in series [1], expressed as Ki, was 210 nM. Also, the 90% effect level in the series on Hepatitis C virus (EC90) was put at 1480 nM. Besides, in series [2], the CC50 (in general, the concentration that lowers cell viability or growth by half) was more than 5000 nM.
In the case of `CC(C)[C@H](NC(=O)N[C@H](C(=O)N1C[C@H]2[C@@H]([C@H]1C(=O)NC(CC1CC1)C(=O)C(N)=O)C2(C)C)C(C)(C)C)C(=O)C(C)(C)C` (mixture of isomers), the affinity in series [1], expressed as Ki, was 12 nM. Also, the EC90 – broadly, the concentration at which the effect reaches the 90% level – with Hepatitis C virus stood at 200 nM. Besides, the CC50 in series [2] is more than 5000 nM.
Regarding `CC(C)(C)[C@H](NC(=O)NC1(C(=O)OCc2ccco2)CCCCC1)C(=O)N1C[C@H]2[C@@H]([C@H]1C(=O)NC(CC1CC1)C(=O)C(N)=O)C2(C)C` (mixture of isomers), affinity in series [1] was put at a Ki of 28 nM. For the same compound, the 90% effect level in the series with Hepatitis C virus (EC90) was put at 30 nM. For the same compound, in series [2], the CC50 was more than 5000 nM.
For the compound `CC(C)(C)[C@H](NC(=O)NC1(C(=O)OCc2ccccc2)CC1)C(=O)N1C[C@H]2[C@@H]([C@H]1C(=O)NC(CC1CC1)C(=O)C(N)=O)C2(C)C` (mixture of isomers), in series [1], the Ki – broadly, the dissociation constant of the complex between target and ligand, obtained from inhibition or displacement – was found to be 170 nM. The same compound registered a concentration for an effect of 90% (EC90) with Hepatitis C virus of 1000 nM. In addition, in series [2], the CC50 was more than 5000 nM.
Regarding `C=C(c1ccccc1)[C@@H](NC(=O)N[C@H](C(=O)N1C[C@H]2[C@@H]([C@H]1C(=O)NC(CC1CC1)C(=O)C(N)=O)C2(C)C)C(C)(C)C)C(C)C` (mixture of isomers), the Ki in series [1] came out at 50 nM. For the same compound, the CC50 in series [2] was more than 5000 nM.
As to `CC1(NC(=O)N[C@H](C(=O)N2C[C@H]3[C@@H](C2C(=O)NC(CC2CCC2)C(=O)C(N)=O)C3(C)C)C(C)(C)C)CCCCC1` (stereo not given in full), in series [1], the Ki was 8 nM. In addition, in the series on Hepatitis C virus, the EC90 turned out to be 200 nM. Besides, in series [2], the CC50 was more than 5000 nM.
`CC(C)(C)[C@H](NC(=O)NC1(C(=O)OCc2ccoc2)CCCCC1)C(=O)N1C[C@H]2[C@@H]([C@H]1C(=O)NC(CC1CC1)C(=O)C(N)=O)C2(C)C` (mixture of isomers) returned a Ki in series [1] of 39 nM. The compound also had an EC90 with Hepatitis C virus of 20 nM. The CC50 in series [2] is more than 5000 nM.
`CC(=O)[C@@H](NC(=O)N[C@H](C(=O)N1C[C@H]2[C@@H]([C@H]1C(=O)NC(CC1CC1)C(=O)C(N)=O)C2(C)C)C(C)(C)C)C(C)C` (mixture of isomers) gave a Ki in series [1] of 14 nM. For the same compound, the EC90 with Hepatitis C virus was found to be 400 nM. The CC50 in series [2] is more than 5000 nM.
Consider `C=CCNC(=O)C(=O)C(CC1CC1)NC(=O)[C@@H]1[C@@H]2[C@H](CN1C(=O)[C@@H](NC(=O)N[C@H](C(=O)C1CC1)C1CCCCC1)C(C)(C)C)C2(C)C` (mixture of isomers), for which affinity in series [1] was put at a Ki of 27 nM. The compound also registered a concentration for an effect of 90% (EC90) in the series on Hepatitis C virus of 450 nM. In addition, the CC50 in series [2] was more than 5000 nM.
In turn, `CC(C)(C)[C@H](NC(=O)N[C@H](C(=O)N1C[C@H]2[C@@H]([C@H]1C(=O)NC(CC1CC1)C(=O)C(N)=O)C2(C)C)C(C)(C)C)C(=O)OCc1ccccc1` (mixture of isomers) registered a Ki in series [1] of 67 nM. The EC90 in the series with Hepatitis C virus was found to be 50 nM. Besides, in series [2], the CC50 was more than 5000 nM.
In series [1], `CC(C)(C)[C@H](NC(=O)N[C@H](C(=O)OCc1ccccc1)C1CCCC1)C(=O)N1C[C@H]2[C@@H]([C@H]1C(=O)NC(CC1CC1)C(=O)C(N)=O)C2(C)C` (mixture of isomers) came in with a Ki of 9 nM. Further, the EC90 in the series on Hepatitis C virus was found to be 25 nM. In addition, in series [2], the CC50 is more than 5000 nM.
`CC(C)(C)[C@H](NC(=O)NC1(C(=O)NS(=O)(=O)c2ccccc2)CCCCC1)C(=O)N1C[C@H]2[C@@H]([C@H]1C(=O)NC(CC1CC1)C(=O)C(N)=O)C2(C)C` (mixture of isomers) displayed a Ki in series [1] of 110 nM. For the same compound, in the series on Hepatitis C virus, the EC90 was found to be 5000 nM. The CC50 in series [2] is more than 5000 nM.
`CC(C)(C)[C@H](NC(=O)N[C@H](C(=O)OCc1ccccc1)C1CCCCC1)C(=O)N1C[C@H]2[C@@H]([C@H]1C(=O)NC(CC1CC1)C(=O)C(N)=O)C2(C)C` (mixture of isomers) had a Ki in series [1] of 10 nM. Also, in the series with Hepatitis C virus, the EC90 was 20 nM. For the same compound, in series [2], the CC50 is more than 5000 nM.
Consider `C[C@@H](OC(=O)C1(NC(=O)N[C@H](C(=O)N2C[C@H]3[C@@H]([C@H]2C(=O)NC(CC2CC2)C(=O)C(N)=O)C3(C)C)C(C)(C)C)CCCCC1)c1ccccc1` (mixture of isomers), for which the Ki in series [1] is 80 nM. In the series with Hepatitis C virus, the EC90 came to 600 nM. Besides, the CC50 in series [2] is more than 5000 nM.
As to `CC(C)[C@H](NC(=O)N[C@H](C(=O)N1C[C@H]2[C@@H]([C@H]1C(=O)NC(CC1CC1)C(=O)C(N)=O)C2(C)C)C(C)(C)C)C(=O)O[C@H](C)c1ccccc1` (mixture of isomers), in series [1], the Ki turned out to be 80 nM. The compound also registered a 90% effect concentration (EC90) with Hepatitis C virus of 600 nM. Besides, in series [2], the CC50 is more than 5000 nM.
Compound `CC(C)[C@H](NC(=O)N[C@H](C(=O)N1C[C@H]2[C@@H]([C@H]1C(=O)NC(CC1CC1)C(=O)C(N)=O)C2(C)C)C(C)(C)C)C(=O)C1CCC1` (mixture of isomers) came in with a Ki in series [1] of 20 nM. Also, it took 350 nM to reach the 90% level with Hepatitis C virus (EC90). For the same compound, the CC50 in series [2] was more than 5000 nM.
In the same order, the values of `CC(C)[C@H](NC(=O)N[C@H](C(=O)N1C[C@H]2[C@@H]([C@H]1C(=O)NC(CC1CC1)C(=O)C(N)=O)C2(C)C)C(C)(C)C)C(=O)NS(=O)(=O)c1ccccc1` (mixture of isomers) are 6 nM, 5000 nM and more than 5000 nM.
The matching figures for `COC(=O)C1(NC(=O)N[C@H](C(=O)N2C[C@H]3[C@@H]([C@H]2C(=O)NC(CC2CC2)C(=O)C(N)=O)C3(C)C)C(C)(C)C)CCCCC1` (mixture of isomers): 30 nM, 200 nM and more than 5000 nM.
In turn, `CC(C)(C)[C@H](NC(=O)NC1(C(=O)O)CCCCC1)C(=O)N1C[C@H]2[C@@H]([C@H]1C(=O)NC(CC1CC1)C(=O)C(N)=O)C2(C)C` (mixture of isomers) displayed a Ki in series [1] of 9 nM. Besides, the EC90 with Hepatitis C virus stood at 5000 nM. For the same compound, the CC50 in series [2] was more than 5000 nM.
Regarding `CC(C)(C)[C@H](NC(=O)NC1(C(=O)c2ccccc2)CCCCC1)C(=O)N1C[C@H]2[C@@H]([C@H]1C(=O)NC(CC1CC1)C(=O)C(N)=O)C2(C)C` (mixture of isomers), in series [1], the Ki came to 100 nM. Moreover, the concentration for an effect of 90% (EC90) in the series on Hepatitis C virus was found to be 2000 nM. Also, the CC50 in series [2] was more than 5000 nM.
In the case of `CC(C)[C@@](C)(NC(=O)N[C@H](C(=O)N1C[C@H]2[C@@H]([C@H]1C(=O)NC(CC1CC1)C(=O)C(N)=O)C2(C)C)C(C)(C)C)C(=O)OCc1ccccc1` (mixture of isomers), affinity in series [1] was put at a Ki of 290 nM. In series [2], the CC50 was more than 5000 nM.
Regarding `CC(C)[C@H](NC(=O)N[C@H](C(=O)N1C[C@H]2[C@@H]([C@H]1C(=O)NC(CC1CC1)C(=O)C(N)=O)C2(C)C)C(C)(C)C)[C@H](O)c1ccccc1` (mixture of isomers), the Ki in series [1] was 77 nM. For the same compound, in series [2], the half-maximal cytotoxic concentration (CC50) was more than 5000 nM.
`CC(C)(C)[C@H](NC(=O)NC1(C(=O)OCc2ccsc2)CCCCC1)C(=O)N1C[C@H]2[C@@H]([C@H]1C(=O)NC(CC1CC1)C(=O)C(N)=O)C2(C)C` (mixture of isomers) registered a Ki in series [1] of 31 nM. This compound also had an EC90 with Hepatitis C virus of 20 nM. Besides, the CC50 in series [2] is more than 5000 nM.
In series [1], `CO[C@H](c1ccccc1)[C@@H](NC(=O)N[C@H](C(=O)N1C[C@H]2[C@@H]([C@H]1C(=O)NC(CC1CC1)C(=O)C(N)=O)C2(C)C)C(C)(C)C)C(C)C` (mixture of isomers) displayed a Ki of 60 nM. For the same compound, in series [2], the CC50 was more than 5000 nM.
As to `CC(C)[C@](C)(NC(=O)N[C@H](C(=O)N1C[C@H]2[C@@H]([C@H]1C(=O)NC(CC1CC1)C(=O)C(N)=O)C2(C)C)C(C)(C)C)C(=O)OCc1ccccc1` (mixture of isomers), the Ki in series [1] amounted to 44 nM. Besides, in the series on Hepatitis C virus, it took 500 nM to reach the 90% level (EC90). The CC50 in series [2] is more than 5000 nM.
The matching figures for `CC(C)[C@H](NC(=O)N[C@H](C(=O)N1C[C@H]2[C@@H]([C@H]1C(=O)NC(CC1CC1)C(=O)C(N)=O)C2(C)C)C(C)(C)C)C(=O)C1CCCCC1` (mixture of isomers): 13 nM, 200 nM and more than 5000 nM.
In the case of `CC(C)(C)[C@H](NC(=O)NC1(C(=O)NCc2ccccc2)CCCCC1)C(=O)N1C[C@H]2[C@@H]([C@H]1C(=O)NC(CC1CC1)C(=O)C(N)=O)C2(C)C` (mixture of isomers), the Ki in series [1] was 44 nM. This compound also came in with an EC90 in the series on Hepatitis C virus of 5000 nM. In addition, in series [2], the CC50 is more than 5000 nM.
In the same order, the values of `CC(C)(C)[C@H](NC(=O)N[C@H](C(=O)OCc1ccccc1)C1CC1)C(=O)N1C[C@H]2[C@@H]([C@H]1C(=O)NC(CC1CC1)C(=O)C(N)=O)C2(C)C` (mixture of isomers) are 10 nM, 20 nM and more than 5000 nM.
For `CC(C)(C)[C@H](NC(=O)NC1(C(=O)OCc2ccccc2)CCCC1)C(=O)N1C[C@H]2[C@@H]([C@H]1C(=O)NC(CC1CC1)C(=O)C(N)=O)C2(C)C` (mixture of isomers), the inhibition constant (Ki) in series [1] was 58 nM. In addition, it took 30 nM to reach the 90% level in the series with Hepatitis C virus (EC90). In series [2], the CC50 is more than 5000 nM.
For `C=CCNC(=O)C(=O)C(CCCC)NC(=O)[C@@H]1[C@@H]2[C@H](CN1C(=O)[C@@H](NC(=O)N[C@H](C(=O)C1CC1)C1CCCCC1)C(C)(C)C)C2(C)C` (mixture of isomers), in series [1], the Ki came out at 38 nM. This compound also gave an EC90 in the series on Hepatitis C virus of 900 nM. The CC50 in series [2] is more than 5000 nM.
In turn, `CO/N=C(\c1ccccc1)[C@@H](NC(=O)N[C@H](C(=O)N1C[C@H]2[C@@H]([C@H]1C(=O)NC(CC1CC1)C(=O)C(N)=O)C2(C)C)C(C)(C)C)C(C)C` (mixture of isomers) gave a Ki in series [1] of 50 nM. The CC50 in series [2] was more than 5000 nM.
The matching figures for `CC(C)[C@@H](Cc1ccccc1)NC(=O)N[C@H](C(=O)N1C[C@H]2[C@@H]([C@H]1C(=O)NC(CC1CC1)C(=O)C(N)=O)C2(C)C)C(C)(C)C` (mixture of isomers): 59 nM and more than 5000 nM.
